Among the data in ChEMBL document CHEMBL1128185, “New orally active serine protease inhibitors: structural requirements for their good oral activity” (J Med Chem, 1995) are half-life values, retold here.

For orientation: half-life means the time needed for the level to fall by half in the phase considered. The low end stands for rapid decline, the high end for slow decline.

Each structure is given as a SMILES string.

Series [1] in a line: The half-life period in vitro in plasma. It is filed as ADME, cell-free. The procedure, abridged:
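Rat plasma (1.0 mL) spiked with 5 µL of drug dissolved at 2 mg/mL in 80% aqueous acetonitrile, incubated at 37 °C for 60 min. Parent drug and products followed by ion-paired HPLC with internal standard; metabolites identified by retention times of synthesized authentic samples. Stability expressed as half-life (min), mean of two separate experiments.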

Series [2] in a line: The half-life period in vitro in rat small Intestine Homogenate. It is filed as ADME. In outline:
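Small intestine from rats fasted 20 h, saline-washed, homogenized in 8 vol 1/10 M sodium phosphate pH 7.4, spun at 600g for 15 min; supernatant (1.0 mL) given 10 µL drug (5 mg/mL in 80% aqueous acetonitrile), 37 °C, 60 min. Aliquots quenched at intervals with acetonitrile containing internal standard and analyzed by HPLC. Half-life (min), mean of two experiments.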

With `C=CCN(CCC(=O)O)C(=O)/C(C)=C/c1ccc(C(=O)Oc2ccc(C(=N)N)cc2)cc1`, the half-life in series [1] is 47 min; in series [2] it was more than 60 min.

As for `C/C(=C\c1ccc(C(=O)Oc2ccc(C(=N)N)cc2)cc1)C(=O)N(CC(=O)O)Cc1ccccc1`, the half-life is more than 60 min in series [1] and 50 min in series [2].

With `CCOC(=O)CCCN(C(=O)/C(C)=C/c1ccc(C(=O)Oc2ccc(C(=N)N)cc2)cc1)C(C(=O)O)C(=O)OCC` (stereo not given), the half-life in series [1] was 14 min.

For `C/C(=C\c1ccc(C(=O)Oc2ccc(C(=N)N)cc2)cc1)C(=O)N(CCO)Cc1ccccc1`, the values for the half-life in series [1] and in series [2] were less than 5 min and 41 min, respectively.

Turning to `CCOC(=O)CN(Cc1ccccc1)C(=O)/C(C)=C/c1ccc(C(=O)Oc2ccc(C(=N)N)cc2)cc1`, the half-life in series [1] is less than 1 min; in series [2], 44 min.

On to `C/C(=C\c1ccc(C(=O)Oc2ccc(C(=N)N)cc2)cc1)C(=O)N(CC(=O)O)C1CCCCC1`, for which the half-life in series [1] is more than 60 min; in series [2], 49 min.

Turning to `CCOC(=O)CCCN(C(=O)/C(C)=C/c1ccc(C(=O)Oc2ccc(C(=N)N)cc2)cc1)C(C(=O)OCC)C(=O)OCC`, the half-life in series [1] was less than 1 min.

On to `C/C(=C\c1ccc(C(=O)Oc2ccc(C(=N)N)cc2)cc1)C(=O)N(CC(=O)O)C1CCCC1`, for which the half-life in series [1] was found to be 23 min; in series [2], 42 min.

In the case of `C=CCN(CCCC(=O)O)C(=O)/C(C)=C/c1ccc(C(=O)Oc2ccc(C(=N)N)cc2)cc1`, the half-life is more than 60 min in series [1] and 55 min in series [2].

Compound `C=CCN(CCC(=O)OCC)C(=O)/C(C)=C/c1ccc(C(=O)Oc2ccc(C(=N)N)cc2)cc1` gave a half-life in series [1] of less than 1 min.

On to `CCOC(=O)CN(C(=O)/C(C)=C/c1ccc(C(=O)Oc2ccc(C(=N)N)cc2)cc1)C1CCCC1`, for which the half-life in series [1] was less than 5 min; in series [2], more than 60 min.

In turn, `C=CCN(CCCC(=O)OCC)C(=O)/C(C)=C/c1ccc(C(=O)Oc2ccc(C(=N)N)cc2)cc1` gave a half-life in series [1] of less than 1 min.

With `CCOC(=O)C(C(=O)OCC)N(CCCC(=O)O)C(=O)/C(C)=C/c1ccc(C(=O)Oc2ccc(C(=N)N)cc2)cc1`, in series [1], the half-life stood at 29 min.

With `CCOC(=O)CN(C(=O)/C(C)=C/c1ccc(C(=O)Oc2ccc(C(=N)N)cc2)cc1)C1CCCCC1`, the results for the half-life in series [1] and in series [2] were less than 5 min and more than 60 min, respectively.

Regarding `CCN(CC(=O)O)C(=O)/C(C)=C/c1ccc(C(=O)Oc2ccc(C(=N)N)cc2)cc1`, the half-life was 60 min in series [1] and more than 60 min in series [2].
